NSD2 inh – blocks human histone methyltransferase NSD2; 310,000 compounds, 0.54% hits; inhibition, % at 12.5 µM; NSD2 peptide methylation, AlphaScreen, 120 min; O96028; in the data active = inhibition above about 50%
CaV13 ICDI inh – Primary screen for inhibitors of IQ motif and Ca2+-dependent inactivation inhibitor domain binding in CACNA1D, Förster resonance energy transfer in living cells, …; inhibition, % at 12.3 µM; HEK cells, CFP/YFP FRET ICDI-IQ, plate reader, 10 min; percent FRET-ratio fall versus neutral wells; 340,000 compounds, 0.098% hits; AID 743397;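 active = mean replicate inhibition of at least 30% and at least 1% of replicates passing that level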;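 note: 0% = median of the neutral control wells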
NPR2 activator – GC-B (human) receptor activation | 370,000 compounds, 0.11% hits | P20594 | activation, % at 10 µM | HEK293-GC-B cells, CNP EC30, cGMP TR-FRET; 0% at EC30 CNP, 100% saturating CNP;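 active = activation at 10 µM reaching about 35% in either raw or pattern-adjusted values, limit read from the data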
FN deposit inh – fibronectin deposition inhibition | AH1F fibroblasts, Alexa488-fibronectin deposition fluorescence, overnight | inhibition, % at 12.6 µM | 350,000 compounds, 0.086% hits;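 active = mean inhibition across replicates of 30% or more, regardless of how many single replicates reach that level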;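 note: positive control wells lacked labelled fibronectin entirely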
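Measured by – fluorescence 485/525 nm · System – AH1F fibroblast monolayer, labelled fibronectin deposition · Amount – 10000 cells per well · Buffer or medium – serum-reduced DMEM (2% serum) · Doses – single dose, pinned · Also added – fluorescent fibronectin at 24 nM final · Schedule – 1 h cell attachment, overnight exposure to compound and label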
Casp6 inh – caspase-6 (human) enzyme inhibition; purified caspase-6, Z-VEID-R110 cleavage fluorescence; P55212; 350,000 compounds, 0.53% hits; AID 686996; inhibition, % at 12.5 µM;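 active = mean inhibition across replicates at least about 35%, with every replicate also reaching that limit, limit read from the data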;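 note: 0% = median of neutral control wells and 100% = no fluorescence left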
GC-A act – GC-A (human) enzyme activation. P16066. HEK293 GC-A cells, cGMP TR-FRET, EC30 ANP; 0% at EC30 ANP, 100% saturating ANP. activation, % at 10 µM. 370,000 compounds, 0.14% hits; in the data active = activation above about 40%
Alpha artifact – interferes with AlphaScreen signal, flagging NSD2 false positives; shares compounds with NSD2 inh; AlphaScreen artifact counterscreen, preloaded methylated H4 peptide; AC35, µM (titrated, usually from 10 µM), inactives show top-dose activity change, negative = signal loss; 1,500 compounds, 9.4% hits; call rule not given here
* marks the source's active call; other numbers are inactive results; . = no result shown. An excerpt weighted towards active compounds, which were near 0.99% of everything screened.

SMILES	NSD2 inh	CaV13 ICDI inh	NPR2 activator	FN deposit inh	Casp6 inh	GC-A act	Alpha artifact
CNCCOc1ccccc1-c1ccccc1	76.2*	-3.3	-3.3	-6.0	.	-4.5	-5.1%
Cc1cccc(N(CC(=O)NC(C)(C)C)C(=O)CS(=O)CC(=O)Nc2ccc3c(c2)OCO3)c1 (stereo unspecified)	52.1*	-5.2	0.2	5.2	1.4	1.4	2.7%
CN(C)CCNC(=O)c1coc(=O)c(Br)c1	2.0	.	-0.1	.	.	-0.4	.
C[C@H](CO)N1C[C@H](C)[C@H](CN(C)C(=O)Nc2cccc(F)c2)Oc2ncc(C#CCN(C)C)cc2C1=O	.	.	.	-1.4	-7.6	.	.
O=C(CSCC(=O)N1CCOCC1)Nc1nc(-c2ccccc2)cs1	52.9*	-6.3	-1.7	2.4	0.1	21.9	2.1%
CCN(CC)Cc1cc(O)c(CN(CC)CC)cc1O	100.4*	-6.2	-0.6	4.2	19.3	5.6	0.8%
O=S(=O)(c1ccc(N2CCC(c3ccc(Cl)cc3)=N2)cc1)N(CCO)CCO	-5.7	-3.2	-0.8	0.5	-0.3	17.4	.
Cc1ccc(S(=O)(=O)N[C@@H]2C=C[C@@H](CC(=O)NC3CCCCC3)O[C@H]2CO)cc1	.	.	.	-2.5	1.9	.	.
CC1(C)Cc2c(sc(NC(=S)NC(=O)c3ccccc3)c2C(=O)O)CO1	2.7	-0.6	0.5	5.6	4.6	1.9	.
Nc1nc(O)c(N=Nc2ccc(S(N)(=O)=O)cc2)c(=O)[nH]1	.	-19.1	0.6	-1.4	5.8	0.8	.
COc1ccc(NC(=O)N(C)C[C@H]2Oc3cc(-c4ccc(C)cc4)ccc3S(=O)(=O)N([C@H](C)CO)C[C@H]2C)cc1	.	.	.	.	2.6	.	.
COc1ccc(NC(=O)CC2C(=O)NCCN2C(=O)c2ccc(N(C)C)cc2)cc1 (stereo unspecified)	64.0*	-1.4	3.9	9.6	-0.8	3.5	-1.8%
CC(=O)C1=C(O)C(=O)N(CCc2c[nH]c3ccccc23)C1c1ccco1 (stereo unspecified)	60.8*	.	.	1.2	.	.	3.5%
N#C/C(=C\c1ccc2c(c1)OCO2)C(N)=S	-2.0	-4.6	-3.5	-3.9	-1.0	-9.7	.
Cc1ccc(Cl)c(OCC(=O)Nc2cc(S(=O)(=O)N3CCOCC3)ccc2N2CCCC2)c1	73.0*	-3.5	3.9	-5.9	0.5	-0.8	-3.6%
O=C(O)c1cccc(-n2cccc2/C=C2/SC(=O)N(CC(=O)N3CCCC3)C2=O)c1	61.1*	-3.3	4.5	4.7	39.5*	-7.0	1.7%
COc1ccc(NC(=O)COC(=O)CCNC(=O)c2ccccc2)cc1OC	3.8	.	.	.	.	.	.
Cc1ccc(S(=O)(=O)C=CS(=O)(=O)c2ccc(C)cc2)cc1	-1.5	-14.1	25.6	15.9	-1.4	-6.3	.
O=C1OC(c2ccccc2)=N/C1=C\C=C\c1ccccc1[N+](=O)[O-]	-1.0	7.1	3.0	-12.0	5.2	8.9	.
O=C(C[C@@H]1CC[C@H](NS(=O)(=O)c2ccccc2)[C@@H](CO)O1)NCCN1CCCCC1	.	.	.	.	-10.7	.	.
O=C(NCCCO)c1ccc2nc(-c3ccco3)c(-c3ccco3)nc2c1	106.9*	-151.1	1.4	-2.6	55.3*	0.5	-2.0%
Cc1noc(C)c1C(=O)NCCCc1ccccc1	-10.4	-8.7	-3.4	.	.	-1.6	.
COc1ccc2nc(NC(=O)CS(=O)(=O)c3ccc(C)cc3)sc2c1	68.8*	-7.3	-0.1	-0.2	6.0	-1.1	-0.8%
CC(C)c1nc2oc3c(NCC4CCCO4)ncnc3c2c2c1COC(C)(C)C2 (stereo unspecified)	53.9*	-4.2	0.4	-0.2	.	13.6	-3.1%
O=C(Nc1ccccc1)N1C[C@@H]2[C@H](c3ccccc31)[C@@H](CO)N2Cc1ccccc1	.	.	.	.	1.3	.	.

Bioassay records: PubChem, several laboratories
